Measurements from different studies.
Each line is one published result; the experiments were not run side by side.
Target: Kappa-type opioid receptor (OPRK1, Homo sapiens, UniProt P41145)

Compound	read-out	mode	method	measurement	value
CCOCc1nc(O)c(-c2nnc(Cc3ccc(Cl)cn3)o2)c(O)c1-c1c(OC)cccc1OC	ligand displacement		radioligand	IC50	> 30 µM
CNC(=O)[C@@]12C[C@@H]1[C@@H](n1cnc3c(NC)cc(C#Cc4ccc(Cl)s4)nc31)[C@H](O)[C@@H]2O	cell-free assay			Ki	> 10 µM
OCCCN1CC[C@@H]2C[C@H]1c1cc(-c3ccc(C(F)(F)F)cc3)ccc12	ligand displacement		radioligand	Ki	7.09 µM
O[C@@H]1[C@H](O)[C@@H]2C[C@@H]2[C@H]1n1cnc2c(NCCc3ccccc3)nc(C#Cc3ccccc3)nc21	cell-free assay			Ki	> 10 µM
Cc1ccc(C(=O)NCC2CCN(Cc3ccc(C(C)C)cc3)CC2)cc1	cell-free assay			Ki	> 10 µM
O[C@@H]1[C@H](O)[C@@H]2C[C@@H]2[C@H]1n1cnc2c(NCc3cccc(Cl)c3)ncnc21	cell-free assay			Ki	> 10 µM
O=C(c1ccccn1)N(Cc1cccs1)C1(C(=O)NC2CCCCC2)CCCCC1	β-arrestin recruitment	agonist		EC50	0.11 µM
Cc1nccc2c1c(=O)n(C)c1cc(OC[C@@H](N)CC(C)C)c(C#N)cc21	cell-free assay			IC50	29 µM
CCCCN1CCC(COC(=O)c2ccc(N)c(OCF)c2)CC1	cell-free assay		radioligand	Ki	> 10 µM
OC[C@@]12C[C@@H]1[C@@H](n1cnc3c(NC(C4CCCC4)C4CCCC4)nc(Cl)nc31)[C@H](O)[C@@H]2O	cell-free assay		radioligand	Ki	0.11 µM
Clc1ccc(CSc2nnc(-c3ccccn3)n2Cc2cccs2)cc1Cl	β-arrestin recruitment	agonist	imaging	EC50	0.39 µM
Cc1cc(C)nc(C(=O)NC[C@@H]2CCCN(Cc3ccc(F)c(F)c3)C2)c1	cell-free assay			Ki	6.46 µM
